Data set [1] has as its system MCF7. The data set can be described thus: Cytotoxicity against human MCF7 cells after 48 hrs by PrestoBlue cell viability assay. Type of data set: functional, cell-based. Particulars: MCF7, 48 h. The procedure, abridged:
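MCF-7 cells grown in DMEM with 10% FBS, 2 mM L-glutamine, penicillin and streptomycin, 37 °C, 5% CO2. Seeded for exponential growth, then after 24 h switched to medium containing compound or DMSO vehicle (0.1% or 1.0% v/v). Viability read by PrestoBlue fluorescence after 48 h, as % of vehicle control. Six replicates, at least three independent experiments, means ± SE.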

Data set [2] in a line: Antioxidant activity assessed as DPPH scavenging activity after 30 mins by spectrophotometry. Type of data set: physicochemical. Particulars: 0.5 h; read-out: ED50 (the source's name). The procedure, abridged:
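Samples prepared in double-distilled methanol at 320, 160, 80, 40, 20, 10, 5 and 2.5 μg/mL. 1.0 mL added to 2.0 mL of 76 μM DPPH in methanol, held 30 min at room temperature, remaining DPPH read at 517 nm. Control was methanol plus DPPH; quercetin served as positive control. EC50 (50% absorbance decrease) obtained from a plot of % scavenged versus initial concentration.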
In general terms: DPPH is a stable violet radical that fades when it is reduced.

Data set [3] is described as follows: Activity index, ratio of compound ED50 to quercetin ED50 for antioxidant activity assessed as DPPH scavenging activity after 30 mins by spectrophotometry.

As usually defined, the IC50 is the concentration that gives 50% inhibition. High values mean weaker potency, low ones greater potency. For the compound `CC(C)(O)/C=C/CC1(C)C=Cc2c(O)c(C(=O)/C=C/c3cc(O)ccc3O)cc(O)c2O1` (stereo not given), in data set [1], the IC50 was > 228 µM.
On to `CC(C)=CCCC1(C)C=Cc2c(O)c(C(=O)/C=C/c3cc(O)ccc3O)cc(O)c2O1` (stereo not given), for which half-maximal inhibition in data set [1] (IC50) required 7.6 µM. In addition, the EC50 in data set [2] stood at 5.9 µM. For the same compound, the Ratio ED50 in data set [3] is 2.4.
On the same counts, the results for `CC(C)=CCCC1(C)C=Cc2c(O)c(C(=O)/C=C/c3ccccc3O)cc(O)c2O1` (stereo not given) are 8.9 µM, 4.4 µM and 1.8.
Compound `C=C(C)C(O)CCC1(C)C=Cc2c(O)c(C(=O)/C=C/c3cc(O)ccc3O)cc(O)c2O1` (stereo not given) displayed an IC50 in data set [1] of 221 µM. In data set [2], the EC50 came out at 8.3 µM. The Ratio ED50 in data set [3] was found to be 3.3.
`O=c1c(O)c(-c2ccc(O)c(O)c2)oc2cc(O)cc(O)c12` [QUERCETIN]: the EC50 in data set [2] is 2.5 µM.
On to `CC(C)=CCCC1(C)C=Cc2c(O)c(C(=O)/C=C/c3c(O)cccc3O)cc(O)c2O1` (stereo not given), for which the IC50 in data set [1] is > 237 µM. Besides, the EC50 in data set [2] was found to be 7.8 µM. For the same compound, the Ratio ED50 in data set [3] is 3.1.
Turning to `CC(C)(O)/C=C/CC1(C)C=Cc2c(O)c(C(=O)/C=C/c3ccccc3O)cc(O)c2O1` (stereo not given), the IC50 in data set [1] is > 236 µM.
On the same count and under the same terms, for `CC(C)n1nc(C#Cc2ccncc2)c2c(N)ncnc21` the value was 5 µM; for `C=C(C)C(O)CCC1(C)C=Cc2c(O)c(C(=O)/C=C/c3ccccc3O)cc(O)c2O1` (mixture of isomers), > 236 µM.
Still for that read-out and setting: for `Cc1cc(O)c2c(c1)C(=O)c1cc(O)cc(O)c1C2=O` [EMODIN] the value was 317 µM.
Consider `C=C(C)C(O)CCC1(C)C=Cc2c(O)c(C(=O)/C=C/c3c(O)cccc3O)cc(O)c2O1` (stereo not given), for which, in data set [2], the EC50 came out at 8.9 µM. Further, in data set [3], the Ratio ED50 worked out at 3.5.

The record behind these values is ChEMBL document CHEMBL3351232, “Flemingins G-O, cytotoxic and antioxidant constituents of the leaves of Flemingia grahamiana” (J Nat Prod, 2014).
